Source: ChEMBL document CHEMBL3286129, “Optimization of peptidomimetic boronates bearing a P3 bicyclic scaffold as proteasome inhibitors” (Eur J Med Chem, 2014)

Legend:
Type in all cases: functional
NCI-H322M = assay: Growth inhibition of human NCI-H322M cells
[1] = Growth inhibition of human HCC2998 cells; details: HCC 2998
HCT-116 = assay: Growth inhibition of human HCT116 cells
[2] = Growth inhibition of human HCT15 cells
KM12 = assay: Growth inhibition of human KM12 cells
SW-620 = assay: Growth inhibition of human SW620 cells
SF-268 = assay: Growth inhibition of human SF268 cells
[3] = Growth inhibition of human SF295 cells; details: SF-295
SNB-19 = assay: Growth inhibition of human SNB19 cells
U-251 = assay: Growth inhibition of human U251 cells
M14 = assay: Growth inhibition of human M14 cells
MDA-MB-435 = assay: Growth inhibition of human MDA-MB-435 cells
SK-MEL-2 = assay: Growth inhibition of human SK-MEL-2 cells
[4] = Growth inhibition of human UACC62 cells; details: UACC-62
[5] = Growth inhibition of human OVCAR5 cells; details: OVCAR-5
[6] = Growth inhibition of human OVCAR8 cells
SK-OV-3 = assay: Growth inhibition of human SKOV3 cells
A498 = assay: Growth inhibition of human A498 cells
CAKI-1 = assay: Growth inhibition of human CAKI-1 cells
[7] = Growth inhibition of human RXF393 cells
SN12C = assay: Growth inhibition of human SN12C cells
PC-3 = assay: Growth inhibition of human PC3 cells
DU-145 = assay: Growth inhibition of human DU145 cells
MDA-MB-231 = assay: Growth inhibition of human MDA-MB-231 cells
[8] = Growth inhibition of human Hs 578T cells
T47D = assay: Growth inhibition of human T47D cells
MDA-MB-468 = assay: Growth inhibition of human MDA-MB-468 cells
[9] = Cytotoxicity against human colon cancer cells assessed as cell growth at 10 uM relative to control; details: Cancer cell lines, read-out: Activity
Method in brief: (§1)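 Single-concentration screen against a panel of human cancer cell lines. Each value is the mean percent growth across the cell lines of that tumour subpanel.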

[10] = Cytotoxicity against human CNSC cells assessed as cell growth at 10 uM relative to control; details: read-out: Activity; method in brief: as §1
[11] = Cytotoxicity against human melanoma cells assessed as cell growth at 10 uM relative to control; details: read-out: Activity; method in brief: as §1
[12] = Cytotoxicity against human ovarian cancer cells assessed as cell growth at 10 uM relative to control; details: Cancer cell lines, read-out: Activity; method in brief: as §1
[13] = Cytotoxicity against human renal cancer cells assessed as cell growth at 10 uM relative to control; details: Cancer cell lines, read-out: Activity; method in brief: as §1
CCRF-CEM = assay: Growth inhibition of human CCRF-CEM cells
HL-60(TB) = assay: Growth inhibition of human HL-60(TB) cells; details: read-out: LC50 (the source's name)
K562 = assay: Growth inhibition of human K562 cells
RPMI-8226 = assay: Growth inhibition of human RPMI8226 cells
A549 = assay: Growth inhibition of human A549/ATCC cells
NCI-H23 = assay: Growth inhibition of human NCI-H23 cells
[14] = read-out: LC50 (the source's name)

**Q.** For `CC(C)C[C@H](NC(=O)CCn1ccc2ccc(Br)cc2c1=O)B(O)O`, which GI50 (NCI-H322M) is on record?
**A.** > 100 µM

**Q.** And the TGI (NCI-H322M)?
**A.** > 100 µM

**Q.** What about the CC50 (NCI-H322M; [14]) of the same compound?
**A.** > 100 µM

**Q.** And the GI50 [1]?
**A.** 1.14 µM

**Q.** What about the LC50 [1] of the same compound?
**A.** 8.42 µM

**Q.** And the TGI [1]?
**A.** 3.09 µM

**Q.** And the GI50 (HCT-116)?
**A.** 0.34 µM

**Q.** What about the LC50 (HCT-116) of the same compound?
**A.** > 100 µM

**Q.** And the TGI (HCT-116)?
**A.** 2.55 µM

**Q.** And the GI50 ([2]; HCT-15)?
**A.** 1.61 µM

**Q.** And the TGI ([2]; HCT-15)?
**A.** 22.1 µM

**Q.** What about the CC50 ([2]; HCT-15, read-out: LC50 (the source's name)) of the same compound?
**A.** > 100 µM

**Q.** What about the GI50 (KM12) of the same compound?
**A.** 1.33 µM

**Q.** What about the LC50 (KM12) of the same compound?
**A.** > 100 µM

**Q.** And the TGI (KM12)?
**A.** 4.38 µM

**Q.** And the GI50 (SW-620)?
**A.** 0.38 µM

**Q.** And the LC50 (SW-620)?
**A.** > 100 µM

**Q.** What about the TGI (SW-620) of the same compound?
**A.** > 100 µM

**Q.** What about the GI50 (SF-268) of the same compound?
**A.** 0.7 µM

**Q.** What about the LC50 (SF-268) of the same compound?
**A.** > 100 µM

**Q.** What about the TGI (SF-268) of the same compound?
**A.** 3.85 µM

**Q.** And the GI50 [3]?
**A.** 0.58 µM

**Q.** And the LC50 [3]?
**A.** 75.5 µM

**Q.** What about the TGI [3] of the same compound?
**A.** 4.51 µM

**Q.** And the GI50 (SNB-19)?
**A.** 0.96 µM

**Q.** What about the TGI (SNB-19) of the same compound?
**A.** > 100 µM

**Q.** What about the CC50 (SNB-19; [14]) of the same compound?
**A.** > 100 µM

**Q.** What about the GI50 (U-251) of the same compound?
**A.** 1.18 µM

**Q.** And the TGI (U-251)?
**A.** > 100 µM

**Q.** What about the CC50 (U-251; [14]) of the same compound?
**A.** > 100 µM

**Q.** And the GI50 (M14)?
**A.** 0.36 µM

**Q.** And the LC50 (concentration killing 50% of cells) (M14)?
**A.** > 100 µM

**Q.** And the TGI (M14)?
**A.** 3.88 µM

**Q.** What about the GI50 (MDA-MB-435) of the same compound?
**A.** 0.18 µM

**Q.** And the TGI (MDA-MB-435)?
**A.** 0.37 µM

**Q.** What about the CC50 (MDA-MB-435; [14]) of the same compound?
**A.** 0.78 µM

**Q.** What about the GI50 (SK-MEL-2) of the same compound?
**A.** 0.46 µM

**Q.** What about the LC50 (SK-MEL-2) of the same compound?
**A.** > 100 µM

**Q.** What about the TGI (SK-MEL-2) of the same compound?
**A.** 4.56 µM

**Q.** What about the GI50 [4] of the same compound?
**A.** 0.46 µM

**Q.** And the LC50 (concentration killing 50% of cells) [4]?
**A.** 28.5 µM

**Q.** And the TGI [4]?
**A.** 2.44 µM

**Q.** And the GI50 [5]?
**A.** 3.15 µM

**Q.** And the LC50 [5]?
**A.** > 100 µM

**Q.** What about the TGI [5] of the same compound?
**A.** 97.3 µM

**Q.** And the GI50 ([6]; OVCAR-8)?
**A.** 3.64 µM

**Q.** What about the TGI ([6]; OVCAR-8) of the same compound?
**A.** > 100 µM

**Q.** What about the CC50 ([6]; OVCAR-8, read-out: LC50 (the source's name)) of the same compound?
**A.** > 100 µM

**Q.** And the GI50 (SK-OV-3)?
**A.** 2.36 µM

**Q.** And the LC50 (SK-OV-3)?
**A.** > 100 µM

**Q.** And the TGI (SK-OV-3)?
**A.** 71.5 µM

**Q.** And the GI50 (A498)?
**A.** 0.13 µM

**Q.** And the LC50 (A498)?
**A.** > 100 µM

**Q.** And the TGI (A498)?
**A.** 0.74 µM

**Q.** And the GI50 (CAKI-1)?
**A.** 0.47 µM

**Q.** And the TGI (CAKI-1)?
**A.** 10 µM

**Q.** What about the CC50 (CAKI-1; [14]) of the same compound?
**A.** > 100 µM

**Q.** And the GI50 ([7]; RXF 393)?
**A.** 0.28 µM

**Q.** What about the TGI ([7]; RXF 393) of the same compound?
**A.** 0.88 µM

**Q.** And the CC50 ([7]; RXF 393, read-out: LC50 (the source's name))?
**A.** 5.39 µM

**Q.** And the GI50 (SN12C)?
**A.** 1.5 µM

**Q.** What about the TGI (SN12C) of the same compound?
**A.** 11.5 µM

**Q.** What about the CC50 (SN12C; [14]) of the same compound?
**A.** > 100 µM

**Q.** What about the GI50 (PC-3) of the same compound?
**A.** 4.19 µM

**Q.** And the TGI (PC-3)?
**A.** > 100 µM

**Q.** What about the CC50 (PC-3; [14]) of the same compound?
**A.** > 100 µM

**Q.** What about the GI50 (DU-145) of the same compound?
**A.** 0.71 µM

**Q.** And the TGI (DU-145)?
**A.** > 100 µM

**Q.** And the CC50 (DU-145; [14])?
**A.** > 100 µM

**Q.** What about the GI50 (MDA-MB-231) of the same compound?
**A.** 1.2 µM

**Q.** What about the TGI (MDA-MB-231) of the same compound?
**A.** 12.2 µM

**Q.** What about the CC50 (MDA-MB-231; [14]) of the same compound?
**A.** > 100 µM

**Q.** What about the GI50 [8] of the same compound?
**A.** 0.43 µM

**Q.** And the TGI [8]?
**A.** 6.2 µM

**Q.** And the CC50 [8, 14]?
**A.** > 100 µM

**Q.** What about the GI50 (T47D) of the same compound?
**A.** 0.78 µM

**Q.** And the TGI (T47D)?
**A.** 6.09 µM

**Q.** What about the CC50 (T47D; [14]) of the same compound?
**A.** > 100 µM

**Q.** What about the GI50 (MDA-MB-468) of the same compound?
**A.** 0.26 µM

**Q.** And the TGI (MDA-MB-468)?
**A.** 0.74 µM

**Q.** What about the CC50 (MDA-MB-468; [14]) of the same compound?
**A.** > 100 µM

**Q.** What about the growth at 10 µM [9] of the same compound?
**A.** 4.45%

**Q.** What about the growth at 10 µM [10] of the same compound?
**A.** 6.51%

**Q.** And the growth at 10 µM [11]?
**A.** -19.2%

**Q.** And the growth at 10 µM [12]?
**A.** 38.8%

**Q.** What about the growth at 10 µM [13] of the same compound?
**A.** -4%

**Q.** What about the GI50 (CCRF-CEM) of the same compound?
**A.** 0.43 µM

**Q.** What about the TGI (CCRF-CEM) of the same compound?
**A.** > 100 µM

**Q.** And the CC50 (CCRF-CEM; [14])?
**A.** > 100 µM

**Q.** What about the CC50 (HL-60(TB)) of the same compound?
**A.** > 100 µM

**Q.** And the GI50 (K562)?
**A.** 1.08 µM

**Q.** And the TGI (K562)?
**A.** > 100 µM

**Q.** And the CC50 (K562; [14])?
**A.** > 100 µM

**Q.** And the GI50 (RPMI-8226)?
**A.** 0.32 µM

**Q.** What about the TGI (RPMI-8226) of the same compound?
**A.** > 100 µM

**Q.** And the CC50 (RPMI-8226; [14])?
**A.** > 100 µM

**Q.** What about the GI50 (A549) of the same compound?
**A.** 2.39 µM

**Q.** What about the TGI (A549) of the same compound?
**A.** > 100 µM

**Q.** And the CC50 (A549; [14])?
**A.** > 100 µM

**Q.** What about the GI50 (NCI-H23) of the same compound?
**A.** 1.59 µM

**Q.** And the TGI (NCI-H23)?
**A.** > 100 µM

**Q.** What about the CC50 (NCI-H23; [14]) of the same compound?
**A.** > 100 µM
